Each structure is given as a SMILES string.

One experiment has as its target T1, Acetylcholinesterase (Rattus norvegicus, UniProt P37136).
T1 sequence (P37136 whole entry): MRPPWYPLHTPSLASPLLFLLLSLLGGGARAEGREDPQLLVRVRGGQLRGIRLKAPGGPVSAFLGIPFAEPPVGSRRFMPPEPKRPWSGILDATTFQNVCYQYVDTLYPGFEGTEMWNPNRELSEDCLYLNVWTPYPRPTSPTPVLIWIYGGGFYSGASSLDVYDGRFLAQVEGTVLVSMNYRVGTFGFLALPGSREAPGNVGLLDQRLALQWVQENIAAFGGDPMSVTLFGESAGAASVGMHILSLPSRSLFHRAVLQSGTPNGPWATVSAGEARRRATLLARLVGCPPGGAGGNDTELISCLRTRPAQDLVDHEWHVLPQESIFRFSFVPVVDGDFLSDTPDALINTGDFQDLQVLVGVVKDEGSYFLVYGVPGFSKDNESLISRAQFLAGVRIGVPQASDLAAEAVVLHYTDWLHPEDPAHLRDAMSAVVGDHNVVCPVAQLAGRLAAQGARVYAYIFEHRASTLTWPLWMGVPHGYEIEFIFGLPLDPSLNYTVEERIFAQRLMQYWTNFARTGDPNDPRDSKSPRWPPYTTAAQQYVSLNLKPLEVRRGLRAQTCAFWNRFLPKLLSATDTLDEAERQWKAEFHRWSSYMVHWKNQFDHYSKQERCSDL
The experiment in a line: Inhibition of AChE in rat cerebral cortex homogenates using acetylthiocholine iodide as substrate after 8 mins by Ellman's spectrophotometric method. The class given is tissue-based. The procedure, abridged: (§1)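 Ellman colorimetric assay. Compounds were dissolved in DMSO to 10 mM and diluted in double-distilled water. Each mixture held compound, phosphate buffer ([…]) and enzyme with substrate. For AChE, rat cerebral cortex homogenate was used with acetylthiocholine iodide (2 mM solution). For BuChE, rat serum was used with S-butyrylthiocholine iodide (2 mM solution). Incubated 8 min, stopped with 3% SDS, then 0.2% DTNB added. Absorbance read at 440 nm, duplicates.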
Background: In Ellman's method for cholinesterases, released thiocholine reacts with DTNB.

Another experiment is filed under the species Rattus norvegicus. The experiment in a line: Selectivity ratio of IC50 for rat serum BuChE to IC50 for AChE in rat cerebral cortex homogenates. The class given is tissue-based.
Another experiment addresses Butyrylcholinesterase (Rattus norvegicus, UniProt Q9JKC1). Nature of the experiment: Inhibition of rat serum BuChE using S-butyrylthiocholine iodide as substrate after 8 mins by Ellman's spectrophotometric method. The procedure, abridged: as §1

Butyrylcholinesterase, sequence (Q9JKC1 whole entry): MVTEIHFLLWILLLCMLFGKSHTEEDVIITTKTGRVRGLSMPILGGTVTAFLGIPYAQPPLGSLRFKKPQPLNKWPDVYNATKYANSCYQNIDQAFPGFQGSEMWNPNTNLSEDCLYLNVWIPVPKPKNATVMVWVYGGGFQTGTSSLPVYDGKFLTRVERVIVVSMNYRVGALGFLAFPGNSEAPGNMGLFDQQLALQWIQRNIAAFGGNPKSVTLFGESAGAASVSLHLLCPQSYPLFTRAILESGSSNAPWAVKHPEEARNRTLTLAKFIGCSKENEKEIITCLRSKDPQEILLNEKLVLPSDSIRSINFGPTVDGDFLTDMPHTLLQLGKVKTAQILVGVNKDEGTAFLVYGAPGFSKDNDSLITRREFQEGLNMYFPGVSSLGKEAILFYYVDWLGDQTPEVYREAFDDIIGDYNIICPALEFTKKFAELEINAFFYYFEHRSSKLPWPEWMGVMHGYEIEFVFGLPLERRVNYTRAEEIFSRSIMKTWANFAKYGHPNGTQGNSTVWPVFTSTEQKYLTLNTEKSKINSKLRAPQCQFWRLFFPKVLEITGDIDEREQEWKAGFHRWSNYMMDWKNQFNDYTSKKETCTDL

For `CCN(CC)C(=O)C1CCN(C(=O)Nc2cccc(Cn3nc(Nc4ccc(C)cc4)ccc3=O)c2)CC1`, at Acetylcholinesterase (read-out: IC50), the IC50 (usually the point on the concentration scale where inhibition reaches its midpoint) was 19800 nM.

For `c1ccc(CN2CCC(CCN=c3cc4c(n[nH]3)-c3ccccc3C4)CC2)cc1`, the IC50 at Acetylcholinesterase (read-out: IC50) is 10 nM.

Turning to `CCN(CC)C(=O)C1CCN(C(=O)Nc2cccc(Cn3nc(-c4ccc5ccccc5c4)ccc3=O)c2)CC1`, the half-maximal inhibitory concentration (IC50) at Acetylcholinesterase (read-out: IC50) came out at 462 nM.

Regarding `CCN(CC)C(=O)C1CCN(C(=O)Nc2cccc(Cn3nc(Nc4ccccc4)ccc3=O)c2)CC1`, the Ratio IC50 in the experiment filed under Rattus norvegicus is > 12. Besides, the half-inhibitory concentration (IC50) was > 40000 nM on Butyrylcholinesterase and 3280 nM on Acetylcholinesterase (read-out: IC50).

With `CCN(CC)C(=O)C1CCN(C(=O)Nc2cccc(Cn3nc(-c4cccc(Cl)c4)ccc3=O)c2)CC1`, on Acetylcholinesterase (read-out: IC50), the concentration for half-maximal inhibition (IC50) was 648 nM.

Turning to `CCN(CC)C(=O)C1CCN(C(=O)Nc2cccc(Cn3nc(-c4cccc(C)c4)ccc3=O)c2)CC1`, the concentration for half-maximal inhibition (IC50) on Acetylcholinesterase (read-out: IC50) was 746 nM.

Take `CCN(CC)C(=O)C1CCN(C(=O)Nc2cccc(Cn3nc(Nc4cccc(C)c4)ccc3=O)c2)CC1`: on Acetylcholinesterase (read-out: IC50), the IC50 is 1420 nM.

As for `CCN(CC)C(=O)C1CCN(C(=O)Nc2cccc(Cn3nc(Nc4cccc5ccccc45)ccc3=O)c2)CC1`, the half-maximal inhibitory concentration (IC50) on Acetylcholinesterase (read-out: IC50) stood at 126 nM.

For `CCN(CC)C(=O)C1CCN(C(=O)Nc2cccc(Cn3nc(-c4ccc(C)cc4)ccc3=O)c2)CC1`, the 50% inhibitory concentration (IC50) at Acetylcholinesterase (read-out: IC50) turned out to be 2010 nM.

As to `Cc1ccccc1Nc1ccc(=O)n(Cc2cccc(NC(=O)N3CCC(C(=O)N(C)C)CC3)c2)n1`, the half-inhibitory concentration (IC50) on Acetylcholinesterase (read-out: IC50) stood at 7600 nM.

For `CCc1ccccc1Nc1ccc(=O)n(Cc2cccc(NC(=O)N3CCC(C(=O)N(CC)CC)CC3)c2)n1`, at Acetylcholinesterase (read-out: IC50), the half-maximal inhibitory concentration (IC50) is 188 nM.

For the compound `CCN(CC)C(=O)C1CCN(C(=O)Nc2cccc(Cn3nc(-c4cccc5ccccc45)ccc3=O)c2)CC1`, the Ratio IC50 in the experiment filed under Rattus norvegicus was > 212. Further, the half-inhibitory concentration (IC50) is > 40000 nM at Butyrylcholinesterase and 188 nM on Acetylcholinesterase (read-out: IC50).

Take `CCN(CC)C(=O)C1CCN(C(=O)Nc2cccc(Cn3nc(-c4cccc(Br)c4)ccc3=O)c2)CC1`: on Acetylcholinesterase (read-out: IC50), the half-maximal inhibitory concentration (IC50) turned out to be 623 nM.

`Cc1ccccc1Nc1ccc(=O)n(Cc2cccc(NC(=O)N3CCC(C(=O)N(C(C)C)C(C)C)CC3)c2)n1`: the half-inhibitory concentration (IC50) at Acetylcholinesterase (read-out: IC50) came out at 116 nM.

Turning to `CCN(CC)C(=O)C1CCN(C(=O)Nc2cccc(Cn3nc(Nc4cccc(C(F)(F)F)c4)ccc3=O)c2)CC1`, the 50% inhibitory concentration (IC50) on Acetylcholinesterase (read-out: IC50) turned out to be 135 nM.

Regarding `CCN(CC)C(=O)C1CCN(C(=O)Nc2cccc(Cn3nc(Nc4c(C)cccc4C)ccc3=O)c2)CC1`, on Acetylcholinesterase (read-out: IC50), the 50% inhibitory concentration (IC50) is 607 nM.

As for `CCN(CC)C(=O)C1CCN(C(=O)Nc2cccc(Cn3nc(Nc4ccccc4C(F)(F)F)ccc3=O)c2)CC1`, the IC50 at Acetylcholinesterase (read-out: IC50) was 119 nM.

Turning to `CCN(CC)C(=O)C1CCN(C(=O)Nc2cccc(Cn3ncccc3=O)c2)CC1`, the IC50 at Acetylcholinesterase (read-out: IC50) amounted to 4900 nM.

As for `CCN(C)C(=O)C1CCN(C(=O)Nc2cccc(Cn3nc(Nc4ccccc4C)ccc3=O)c2)CC1`, the Ratio IC50 in the experiment listed under Rattus norvegicus is > 84. For the same compound, the IC50 against Butyrylcholinesterase is > 40000 nM; at Acetylcholinesterase (read-out: IC50) it was 473 nM.

For the compound `c1ccc(CN2CCC(CCNc3cc4c(nn3)-c3ccccc3CC4)CC2)cc1`, at Acetylcholinesterase (read-out: IC50), the IC50 stood at 39 nM.

As for `CCN(CC)C(=O)C1CCN(C(=O)Nc2cccc(Cn3nc(Nc4ccccc4C(C)C)ccc3=O)c2)CC1`, the half-inhibitory concentration (IC50) at Acetylcholinesterase (read-out: IC50) amounted to 1500 nM.

For the compound `CCN(C(=O)C1CCN(C(=O)Nc2cccc(Cn3nc(Nc4ccccc4C)ccc3=O)c2)CC1)C(C)C`, the Ratio IC50 in the experiment filed under Rattus norvegicus is 196. In addition, the half-maximal inhibitory concentration (IC50) against Butyrylcholinesterase was 5500 nM; at Acetylcholinesterase (read-out: IC50), 28 nM.

Turning to `CCN(CC)C(=O)C1CCN(C(=O)Nc2cccc(Cn3nc(-c4ccccc4)ccc3=O)c2)CC1`, in the experiment listed under Rattus norvegicus, the Ratio IC50 was > 24. For the same compound, the IC50 was > 40000 nM on Butyrylcholinesterase and 1660 nM at Acetylcholinesterase (read-out: IC50).

Consider `CCN(CC)C(=O)C1CCN(C(=O)Nc2cccc(Cn3nc(-c4ccccc4C)ccc3=O)c2)CC1`, for which, on Acetylcholinesterase (read-out: IC50), the IC50 came to 2610 nM.

`CCN(CC)C(=O)C1CCN(C(=O)Nc2cccc(Cn3nc(Nc4ccc(C(F)(F)F)cc4)ccc3=O)c2)CC1`: the IC50 at Acetylcholinesterase (read-out: IC50) was found to be 4840 nM.

On to `CCN(CC)C(=O)C1CCN(C(=O)Nc2cccc(Cn3nc(-c4cccc(C#N)c4)ccc3=O)c2)CC1`, for which, at Acetylcholinesterase (read-out: IC50), the concentration for half-maximal inhibition (IC50) amounted to 220 nM.

As to `Cc1ccccc1Nc1ccc(=O)n(Cc2cccc(NC(=O)N3CCC(C(=O)N(C)C(C)C)CC3)c2)n1`, the Ratio IC50 in the experiment listed under Rattus norvegicus came to 217. Further, the values for the half-inhibitory concentration (IC50) against Butyrylcholinesterase and on Acetylcholinesterase (read-out: IC50) were 10000 nM and 46 nM, respectively.

`CCN(CC)C(=O)C1CCN(C(=O)Nc2cccc(Cn3nc(Nc4ccccc4C)ccc3=O)c2)CC1`: in the experiment filed under Rattus norvegicus, the Ratio IC50 was > 816. For the same compound, the IC50 against Butyrylcholinesterase is > 40000 nM; at Acetylcholinesterase (read-out: IC50) it was 49 nM.

Consider `Cc1ccccc1Nc1ccc(=O)n(Cc2cccc(NC(=O)N3CCC(C(=O)N4CCOCC4)CC3)c2)n1`, for which the IC50 result against Acetylcholinesterase is on record as “Not Active”.

Values taken from ChEMBL document CHEMBL2375253, “Discovery of novel 2,6-disubstituted pyridazinone derivatives as acetylcholinesterase inhibitors” (Eur J Med Chem, 2013).
